Experimental data gathered from unrelated publications.
Protocols differ between the studies behind these lines.

CCCCCCCCCCCCNC(=S)NCCCC[C@H](NS(C)(=O)=O)C(=O)N[C@@H](C)C(=O)N[C@@H](CCCNC(=N)N)C(N)=O  EC50 (HeLa; cell growth or viability; MTT; 72 h): 28.9 to 39.1 µM
COc1cc(OC)c(C(=O)/C=C/c2ccc(Br)cn2)c(OC)c1  inhibition (HeLa; colony formation; 4 µM; 7 days): ~100%
CCCCCCCCCCCCNC(=O)NCCCC[C@H](NS(C)(=O)=O)C(=O)N[C@H](C)C(=O)N[C@@H](CCCNC(=N)N)C(N)=O  EC50 (HeLa; cell growth or viability; MTT; 72 h): 23.1 to 41.4 µM
O=C(Nc1cc(OCCN2CCCC2)c2ccccc2n1)c1cc(OCc2ccc(F)cc2)cc(C(=O)Nc2cc(OCCN3CCCC3)c3ccccc3n2)n1  IC50 (U2OS; cell growth or viability; ATP luminescence; 72 h): 5800 nM
COc1ccc(-c2ccc(-c3ccc(C(=N)N)nc3)s2)cc1Cl  GI50 (Hs-578T; cell growth or viability; SRB): 1850 nM
CCOCCOCCOCCNC(=S)NCCCC[C@H](NS(C)(=O)=O)C(=O)N[C@@H](C)C(=O)N[C@@H](CCCNC(=N)N)C(N)=O  EC50 (HeLa; cell growth or viability; MTT; 72 h): > 100 µM
CC(C)[C@H](N)C(=O)N1CCC[C@H]1B(O)O  IC50 (SKM-1; cell growth or viability; ATP luminescence; 48 h): 44 nM
COc1cc(Nc2nccc(-c3cnn4nc(OC)ccc34)n2)cc(C(F)(F)F)c1  IC50 (U2OS; cell growth or viability; ATP luminescence): 390 nM
COc1cccc(Oc2ccccc2NC(=O)CNC(=O)c2cccc3ccccc23)c1  GI50 (Hs-578T; cell growth or viability; SRB; 48 h): 380 nM
Cn1nnc2c(C(N)=O)ncn2c1=O  EC50 (BGC-823; cell growth or viability): > 1000 µM
N=C(CCl)NCCC[C@H](NC(=O)c1ccccc1)C(N)=O  EC50 (U2OS; cell growth or viability; XTT; 72 h): > 200 µM
COc1cc(-c2ccc(-c3ccc(C(=N)N)nc3)s2)cc(OC)c1OC  GI50 (Hs-578T; cell growth or viability; SRB): 2590 nM
Cc1ccc(NC(=O)c2ccc(CN3CCN(C)CC3)cc2)cc1Nc1nccc(-c2cccnc2)n1  inhibition (HeLa; cell growth or viability; MTT; 1 µM; 48 h): 11%
COc1ccc(-c2ccc(-c3ccc(C(=N)N)nc3)s2)cc1  GI50 (Hs-578T; cell growth or viability; SRB): 1820 nM
C=CC(=O)N1CCC[C@@H](n2nc(-c3ccc(Oc4ccccc4)cc3)c3c(N)ncnc32)C1  GI50 (NB-4; cell growth or viability; ATP luminescence; 72 h): 7500 nM
